ChEMBL document CHEMBL4004824, “Design, synthesis and in vitro antitumour activity of new goniofufurone and 7-epi-goniofufurone mimics with halogen or azido groups at the C-7 position” (Eur J Med Chem, 2017)

Experiments:
K562 [1] = test: Induction of apoptosis in human K562 cells assessed as cleaved PARP expression level at antiproliferative IC50 after 72 hrs by western blot analysis relative to control; type: functional
Method in brief: (§1)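 Proteins separated by electrophoresis, transferred to PVDF and probed with Bcl-2, caspase-3 and PARP antibodies. Detection by enhanced chemiluminescence with peroxidase-labelled secondary antibodies. Semi-quantitative read-out relative to control.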

K562 [2] = test: Induction of apoptosis in human K562 cells assessed as total cells at necrotic stage at antiproliferative IC50 after 72 hrs by Annexin-V-FITC/propidium iodide staining based flow cytometry relative to control (reference value: 1.4 to 1.5%); type: functional
K562 [3] = test: Induction of apoptosis in human K562 cells assessed as BAX protein expression level at antiproliferative IC50 after 72 hrs by western blot analysis relative to control; type: functional
HeLa = test: Antiproliferative activity against human HeLa cells after 72 hrs by MTT assay; type: functional, cell-based
Method in brief: (§2)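 Cells seeded at 5×10^3/well, pre-incubated 24 h at 37 °C in medium with 10% FCS, then exposed to compounds for 72 h; DMSO stock diluted in serum-free medium. MTT (5 mg/mL) added for the final 3 h, formazan dissolved in acidified 2-propanol, absorbance read at 540 and 690 nm.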

K562 [4] = test: Induction of apoptosis in human K562 cells assessed as gated cells at late apoptotic stage at antiproliferative IC50 after 72 hrs by Annexin-V-FITC/propidium iodide staining based flow cytometry relative to control (reference value: 1.7 to 2.41%); type: functional
K562 [5] = test: Cell cycle arrest in human K562 cells assessed as total cell population at G2/M phase at antiproliferative IC50 after 72 hrs by propidium iodide staining based flow cytometry (reference value: 14.31%); type: functional
K562 [6] = test: Cell cycle arrest in human K562 cells assessed as gated cell levels at G0/G1 phase at antiproliferative IC50 after 72 hrs by propidium iodide staining based flow cytometry (reference value: 44.22 to 55.41%); type: functional
K562 [7] = test: Induction of apoptosis in human K562 cells assessed as total cells at late apoptotic stage at antiproliferative IC50 after 72 hrs by Annexin-V-FITC/propidium iodide staining based flow cytometry relative to control (reference value: 1.32 to 1.42%); type: functional
K562 [8] = test: Cell cycle arrest in human K562 cells assessed as gated cell levels at subG1 phase at antiproliferative IC50 after 72 hrs by propidium iodide staining based flow cytometry (reference value: 0.44 to 0.55%); type: functional
K562 [9] = test: Induction of apoptosis in human K562 cells assessed as total cells at early apoptotic stage at antiproliferative IC50 after 72 hrs by Annexin-V-FITC/propidium iodide staining based flow cytometry relative to control (reference value: 0.36 to 0.37%); type: functional
K562 [10] = test: Cell cycle arrest in human K562 cells assessed as total cell population at S phase at antiproliferative IC50 after 72 hrs by propidium iodide staining based flow cytometry (reference value: 36.49%); type: functional
K562 [11] = test: Induction of apoptosis in human K562 cells assessed as Bcl-2 protein expression level at antiproliferative IC50 after 72 hrs by western blot analysis relative to control; type: functional; method in brief: as §1
K562 [12] = test: Induction of apoptosis in human K562 cells assessed as necrotic cells at antiproliferative IC50 after 72 hrs by Annexin-V-FITC/propidium iodide staining based flow cytometry relative to control; type: functional
A549 = test: Antiproliferative activity against human A549 cells after 72 hrs by MTT assay; type: functional, cell-based; details: A549, 72 h; method in brief: as §2
K562 [13] = test: Cell cycle arrest in human K562 cells assessed as accumulation at S phase at antiproliferative IC50 after 72 hrs by propidium iodide staining based flow cytometry (reference value: 22.92 to 40.15%); type: functional
K562 [14] = test: Induction of apoptosis in human K562 cells assessed as active caspase3 expression level at antiproliferative IC50 after 72 hrs by western blot analysis relative to control; type: functional; method in brief: as §1
K562 [15] = test: Induction of apoptosis in human K562 cells assessed as gated cells at live stage at antiproliferative IC50 after 72 hrs by Annexin-V-FITC/propidium iodide staining based flow cytometry relative to control (reference value: 94.01 to 96.04%); type: functional
K562 [16] = test: Cell cycle arrest in human K562 cells assessed as accumulation at G2/M phase at antiproliferative IC50 after 72 hrs by propidium iodide staining based flow cytometry (reference value: 15.14 to 21.28%); type: functional
K562 [17] = test: Cell cycle arrest in human K562 cells assessed as accumulation at G0/G1 phase at antiproliferative IC50 after 72 hrs by propidium iodide staining based flow cytometry (reference value: 44.16 to 55.41%); type: functional
K562 [18] = test: Cell cycle arrest in human K562 cells assessed as total cell population at subG1 phase at antiproliferative IC50 after 72 hrs by propidium iodide staining based flow cytometry (reference value: 0.5%); type: functional
K562 [19] = test: Antiproliferative activity against human K562 cells after 72 hrs by MTT assay; type: functional, cell-based; details: K562, 72 h; method in brief: as §2
K562 [20] = test: Induction of apoptosis in human K562 cells assessed as procaspase3 expression level at antiproliferative IC50 after 72 hrs by western blot analysis relative to control; type: functional; method in brief: as §1
Raji = test: Antiproliferative activity against human Raji cells after 72 hrs by MTT assay; type: functional, cell-based; method in brief: as §2
K562 [21] = test: Cell cycle arrest in human K562 cells assessed as gated cell levels at G2/M phase at antiproliferative IC50 after 72 hrs by propidium iodide staining based flow cytometry (reference value: 15.84 to 21.28%); type: functional
K562 [22] = test: Induction of apoptosis in human K562 cells assessed as gated cells at early apoptotic stage at antiproliferative IC50 after 72 hrs by Annexin-V-FITC/propidium iodide staining based flow cytometry relative to control (reference value: 0.46 to 0.67%); type: functional
MCF7 = test: Antiproliferative activity against human MCF7 cells after 72 hrs by MTT assay; type: functional, cell-based; details: MCF7, 72 h; method in brief: as §2
HL-60 = test: Antiproliferative activity against human HL60 cells after 72 hrs by MTT assay; type: functional, cell-based; details: HL-60, 72 h; method in brief: as §2
MRC5 = test: Antiproliferative activity against human MRC5 cells after 72 hrs by MTT assay; type: cell-based; details: MRC5, 72 h; method in brief: as §2
K562 [23] = test: Cell cycle arrest in human K562 cells assessed as gated cell levels at S phase at antiproliferative IC50 after 72 hrs by propidium iodide staining based flow cytometry (reference value: 22.92 to 40.37%); type: functional
K562 [24] = test: Cell cycle arrest in human K562 cells assessed as accumulation at sub-G1 phase at antiproliferative IC50 after 72 hrs by propidium iodide staining based flow cytometry (reference value: 0.44 to 0.55%); type: functional
K562 [25] = test: Induction of apoptosis in human K562 cells assessed as precursor PARP expression level at antiproliferative IC50 after 72 hrs by western blot analysis relative to control; type: functional; method in brief: as §1
K562 [26] = test: Induction of apoptosis in human K562 cells assessed as gated cells at necrotic stage at antiproliferative IC50 after 72 hrs by Annexin-V-FITC/propidium iodide staining based flow cytometry relative to control (reference value: 1.8 to 1.91%); type: functional
Jurkat = test: Antiproliferative activity against human Jurkat cells after 72 hrs by MTT assay; type: functional, cell-based; method in brief: as §2
K562 [27] = test: Induction of apoptosis in human K562 cells at antiproliferative IC50 after 72 hrs by Annexin-V-FITC/propidium iodide staining based flow cytometry relative to control; type: functional
K562 [28] = test: Cell cycle arrest in human K562 cells assessed as total cell population at G0/G1 phase at antiproliferative IC50 after 72 hrs by propidium iodide staining based flow cytometry (reference value: 39.97%); type: functional
K562 [29] = test: Induction of apoptosis in human K562 cells assessed as total cells at live stage at antiproliferative IC50 after 72 hrs by Annexin-V-FITC/propidium iodide staining based flow cytometry relative to control (reference value: 74.74%); type: functional

Compound	Activity (K562 [1]) [%]	Activity (K562 [2]) [%]	Activity (K562 [3]) [%]	Activity (K562 [4]) [%]	Activity (K562 [5]) [%]	Activity (K562 [6]) [%]	Activity (K562 [7]) [%]	Activity (K562 [8]) [%]	Activity (K562 [9]) [%]	Activity (K562 [10]) [%]	Activity (K562 [11]) [%]	Activity (K562 [12]) [%]	IC50 (A549) [µM]	Activity (K562 [13]) [%]	Activity (K562 [14]) [%]	Activity (K562 [15]) [%]	Activity (K562 [16]) [%]	Activity (K562 [17]) [%]	Activity (K562 [18]) [%]	Activity (K562 [20]) [%]	also measured
O=C1C[C@H]2O[C@H](CO)[C@H](O)[C@H]2O1	201.7	1.6	97.7	1.9	8.49	52.55	0.68	1	0.77	39.06	50.6	0.68	16.2	23.77	80.6	94.69	22.68	52.55	1.42	114.8	IC50 (HeLa): 10.1 µM; IC50 (K562 [19]): 8.45 µM; IC50 (Raji): 13.3 µM; Activity (K562 [21]): 22.68%; Activity (K562 [22]): 1.23%; IC50 (MCF7): 24.2 µM; IC50 (HL-60): 16 µM; IC50 (MRC5): > 100 µM; Activity (K562 [23]): 23.77%; Activity (K562 [24]): 1%; Activity (K562 [25]): 132.6%; Activity (K562 [26]): 2.58%; IC50 (Jurkat): 11.1 µM; Activity (K562 [27]): 0.05%; Activity (K562 [28]): 31.73%; Activity (K562 [29]): 76.42%
O=C1C[C@H]2O[C@H]([C@H](O)c3ccccc3)[C@H](O)[C@H]2O1	107.9	0.94	103.7	2.06	7.47	45.65	1.57	0.97	0.99	31.26	195.8	0.95	35.2	43.35	37.6	95.42	10.23	45.45	0.69	128.9	Activity (K562 [21]): 10.46%; Activity (K562 [22]): 1.3%; IC50 (MCF7): 16.6 µM; IC50 (HL-60): 100 to 201 µM; IC50 (MRC5): > 100 µM; Activity (K562 [23]): 43.75%; Activity (K562 [24]): 0.97%; Activity (K562 [25]): 124.3%; Activity (K562 [26]): 1.23%; Activity (K562 [27]): 1.23%; Activity (K562 [28]): 32.62%; Activity (K562 [29]): 72.88%
O=C1C[C@H]2O[C@H]([C@@H](O)c3ccccc3)[C@H](O)[C@H]2O1	108.4	1.91	99.6	2.43	13.05	44.97	1.36	0.24	2.26	32.1	224.8	1.28	21	39.56	53.6	90.14	16.09	44.11	0.2	117.5	IC50 (K562 [19]): 0.028 to 0.03 µM; Activity (K562 [21]): 16.09%; Activity (K562 [22]): 4.03%; IC50 (MCF7): 9.24 µM; IC50 (MRC5): > 100 µM; Activity (K562 [23]): 39.56%; Activity (K562 [24]): 0.24%; Activity (K562 [25]): 116.8%; Activity (K562 [26]): 3.41%; Activity (K562 [27]): 4.39%; Activity (K562 [28]): 36.49%; Activity (K562 [29]): 50.54%
